Some of the results follow. Active and inactive are the calls of the source.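 How the source made its calls, unless noted: active means mean percent inhibition of duplicate wells above the buffer-only control mean plus 3 SD of those controls; inactive means the rest.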
Biological target: Potassium voltage-gated channel subfamily KQT member 2 (Rattus norvegicus) (UniProt O88943)
Experiment: KCNQ2 channel inhibition, selectivity assay for KCNQ1 inhibitor project, cell-based (AID 651746;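 active means mean percent inhibition of the KCNQ2 thallium signal more than 5 SD above the buffer-only control wells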;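 further: KCNQ2 expressed in CHO cells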;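 on inhibition: 0% = buffer control wells and 100% = XE-991 inhibitor control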)
Settings: KCNQ2 cells, FluxOR thallium flux fluorescence, at 10 µM; hits give high values

Sequence of Potassium voltage-gated channel subfamily KQT member 2 (Rattus norvegicus) (O88943 whole entry, looked up): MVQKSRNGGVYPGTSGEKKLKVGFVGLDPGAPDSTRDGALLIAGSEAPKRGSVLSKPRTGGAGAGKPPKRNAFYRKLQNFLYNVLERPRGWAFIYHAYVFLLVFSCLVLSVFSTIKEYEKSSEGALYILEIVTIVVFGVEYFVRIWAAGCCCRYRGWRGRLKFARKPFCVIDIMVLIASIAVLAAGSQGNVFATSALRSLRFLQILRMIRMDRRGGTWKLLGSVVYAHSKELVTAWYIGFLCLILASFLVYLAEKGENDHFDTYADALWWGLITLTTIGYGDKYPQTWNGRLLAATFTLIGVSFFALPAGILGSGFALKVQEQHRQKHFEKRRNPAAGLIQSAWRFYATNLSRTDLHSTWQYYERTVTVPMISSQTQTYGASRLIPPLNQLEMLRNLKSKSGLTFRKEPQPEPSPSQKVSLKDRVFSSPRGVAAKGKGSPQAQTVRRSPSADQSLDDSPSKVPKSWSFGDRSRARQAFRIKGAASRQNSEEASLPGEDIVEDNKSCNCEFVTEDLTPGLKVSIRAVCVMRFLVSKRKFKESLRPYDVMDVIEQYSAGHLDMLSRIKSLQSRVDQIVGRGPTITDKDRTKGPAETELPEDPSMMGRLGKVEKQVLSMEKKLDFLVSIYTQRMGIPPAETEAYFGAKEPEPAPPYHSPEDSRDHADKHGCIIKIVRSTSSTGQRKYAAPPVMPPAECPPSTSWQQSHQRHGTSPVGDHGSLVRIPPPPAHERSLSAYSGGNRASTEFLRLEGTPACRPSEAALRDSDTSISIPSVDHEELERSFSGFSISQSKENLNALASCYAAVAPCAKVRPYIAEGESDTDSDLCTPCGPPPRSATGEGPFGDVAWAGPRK

SMILES	outcome	inhibition
CCSc1nsc(NC(=O)Nc2cccc(C(C)=O)c2)n1	inactive	–
COc1ccc(Cl)cc1NC(=O)C(C)N1CCc2ccccc21 (configuration not stated)	–	91% (active)
Cc1nc(N2CCN(c3ccccn3)CC2)c2c(C)c(C(=O)Nc3ccc(F)c(Cl)c3)sc2n1	–	124% (active)
Cn1nc(-c2ccc(Cl)cc2)c2cc(C(=O)NCc3ccco3)sc21	–	103% (active)
Cc1ccc(S(=O)(=O)Nc2ccc3ncccc3c2)cc1	inactive	–
Cc1nc2ccccc2cc1OCc1ccc(F)cc1	–	99% (active)
COc1ccc(-c2cc(C(F)(F)F)nc(S(C)(=O)=O)n2)cc1OC	inactive	–
C=CCSc1nsc(NC(=O)Nc2cccc(C(C)=O)c2)n1	–	74% (active)
COc1ccc(Nc2ncnc3sc(-c4ccccc4)cc23)c(OC)c1	–	112% (active)
CCC(=C/c1sc2ccc3ccccc3c2[n+]1C)/C=C1\Sc2ccc3ccccc3c2N1C	–	59% (active)
Clc1cccc(-c2nc(NCC3CCCO3)c3ccccc3n2)c1 (configuration not stated)	–	118% (active)
Cn1nccc1C(=O)NC1CCCc2c1cnn2-c1ccc(F)cc1F (configuration not stated)	–	60.3% (active)
O=C(CCN1c2ccccc2Sc2ccccc21)Nc1ccccc1	–	118% (active)
S=C(Nc1cccc(Cl)c1)Nc1ccc2c(c1)OCCO2	inactive	–
COC(=O)c1ccc(NC(=O)Nc2ccc(C)cc2)cc1	inactive	–
Cc1cc(C)cc(NC(=O)NC2CCCCCCC2)c1	inactive	–
CCN(CC)CC(=O)Nc1sc2c(c1C(=O)c1ccccc1C)CCC2	–	89% (active)
Cc1oc2c(F)c(F)c(F)c(F)c2c1S(=O)(=O)Nc1cccc(C(F)(F)F)c1	inactive	–
CC(C)(CCl)C(=O)Nc1ccc(Sc2ccc(F)cc2)cc1	–	111% (active)
C=CCOC(=O)C1=C(C)NC(SCC(=O)OCC)=C(C#N)C1c1ccc(C)cc1 (configuration not stated)	–	115% (active)
O=C(Nc1ccc(Cl)c(Cl)c1)N1CC=C(c2ccccc2)CC1	–	110% (active)
O=C(NC(=S)Nc1ccccc1C(=O)O)c1ccc(-c2ccc(Br)cc2)o1	inactive	–
Cc1cccc(NC(=S)Nc2ccc(Cl)c(Cl)c2)c1	inactive	–
CCOC(=O)c1cnc(SC)nc1Sc1ccc(Cl)cc1Cl	–	93% (active)
O=C1CCc2cc(S(=O)(=O)N3CCC(C(=O)NCc4ccccc4Cl)CC3)ccc2N1	inactive	–

Biological target: Potassium voltage-gated channel subfamily E member 1 (Homo sapiens) + Potassium voltage-gated channel subfamily KQT member 1 (Homo sapiens) (UniProt P15382+P51787)
Experiment: KCNQ1/KCNE1 channel inhibition, selectivity assay for KCNQ1 inhibitor project, CHO-K1 cells, thallium flux, FluxOR (AID 652147);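 on inhibition: 0% = buffer only wells and 100% = XE-991 inhibitor control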
Settings: FluxOR thallium flux fluorescence, at 10 µM; hits give high values
Procedure, shortened: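 test system = KCNQ1/KCNE1 cells | schedule = 20 min compound pre-incubation at room temperature | detection = FluxOR thallium influx fluorescence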

Sequence of Potassium voltage-gated channel subfamily E member 1 (Homo sapiens) + Potassium voltage-gated channel subfamily KQT member 1 (Homo sapiens) (P51787 whole entry, looked up): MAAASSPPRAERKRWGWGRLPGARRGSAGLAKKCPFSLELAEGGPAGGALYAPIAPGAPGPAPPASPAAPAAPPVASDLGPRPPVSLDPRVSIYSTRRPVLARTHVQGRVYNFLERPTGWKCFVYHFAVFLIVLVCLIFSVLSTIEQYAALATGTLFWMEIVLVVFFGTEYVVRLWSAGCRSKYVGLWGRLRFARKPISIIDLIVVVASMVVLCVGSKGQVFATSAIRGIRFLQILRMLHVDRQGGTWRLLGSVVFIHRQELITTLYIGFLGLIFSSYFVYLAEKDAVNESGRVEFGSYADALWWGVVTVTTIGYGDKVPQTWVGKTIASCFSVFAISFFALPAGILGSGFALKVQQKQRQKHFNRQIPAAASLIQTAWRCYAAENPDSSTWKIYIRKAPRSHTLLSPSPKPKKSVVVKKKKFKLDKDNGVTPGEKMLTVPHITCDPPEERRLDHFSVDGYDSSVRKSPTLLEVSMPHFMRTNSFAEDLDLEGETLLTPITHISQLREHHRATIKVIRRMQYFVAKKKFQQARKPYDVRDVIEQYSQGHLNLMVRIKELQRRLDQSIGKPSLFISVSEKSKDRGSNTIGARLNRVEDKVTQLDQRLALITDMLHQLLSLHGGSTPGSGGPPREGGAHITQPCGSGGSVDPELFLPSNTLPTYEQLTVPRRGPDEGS

SMILES	inhibition	outcome
O=C(NCCc1ccccc1)c1ccc2c(c1)N(Cc1ccccc1)CCS2	72% (active)	–
COc1ccc(S(=O)(=O)/N=C2\C=C(NS(=O)(=O)c3ccccc3)C(=O)c3ccccc32)cc1	–	inactive
CCn1c(C)c(C)c2cc(C(=O)N3CCN(c4cccc(C)c4C)CC3)ccc21	180% (active)	–
Cc1cccc(-n2cc(CN3CCN(C(=O)c4ncn[nH]4)CC3)c(-c3cccc(F)c3)n2)c1	–	inactive
CCOC(=O)C1CCN(c2ncnc3c2oc2ccc(Br)cc23)CC1	193% (active)	–
CCc1noc(C)c1C(=O)Oc1ccc(N(C)S(=O)(=O)c2ccc(C)c(C)c2)cc1	83.5% (active)	–
S=C(NCC1CCCO1)N1CCN(c2ccc(Cl)c(Cl)c2)CC1 (configuration not stated)	–	inactive
O=C(Nc1ccc2ccccc2c1)Nc1ccc2snnc2c1	–	inactive
CC1CCCN(C(C(=O)Nc2ccc(C(C)C)cc2)c2ccc3c(c2)OCO3)C1 (configuration not stated)	164% (active)	–
CCOc1ccc(CN2CCN(Cc3c[nH]c4ccccc34)CC2)cc1	40% (active)	–
COc1ccc(-c2csc3ncnc(N4CCN(S(=O)(=O)c5cccc(F)c5)CC4)c23)cc1	122% (active)	–
Cc1cc(Br)ccc1NC(=O)c1cnc(N2CCN(c3ccccn3)CC2)c2ccccc12	124% (active)	–
CC(C)OC(=O)C(C#N)c1nc2ccccc2nc1N1CCN(Cc2ccccc2)CC1 (configuration not stated)	–	inactive
CC(C)OCCCNc1ncnc2c1[nH]c1ccc(F)cc12	–	inactive
CCSc1nsc(NC(=O)Nc2cccc(C(C)=O)c2)n1	–	inactive
COc1ccc(Cl)cc1NC(=O)C(C)N1CCc2ccccc21 (configuration not stated)	132% (active)	–
Cn1nc(-c2ccc(Cl)cc2)c2cc(C(=O)NCc3ccco3)sc21	–	inactive
Cc1ccc(S(=O)(=O)Nc2ccc3ncccc3c2)cc1	–	inactive
Cc1nc2ccccc2cc1OCc1ccc(F)cc1	88.5% (active)	–

SMILES	inhibition	outcome
COc1ccc(-c2cc(C(F)(F)F)nc(S(C)(=O)=O)n2)cc1OC	77.5% (active)	–
C=CCSc1nsc(NC(=O)Nc2cccc(C(C)=O)c2)n1	60% (active)	–
COc1ccc(Nc2ncnc3sc(-c4ccccc4)cc23)c(OC)c1	146% (active)	–
CCC(=C/c1sc2ccc3ccccc3c2[n+]1C)/C=C1\Sc2ccc3ccccc3c2N1C	64% (active)	–
Clc1cccc(-c2nc(NCC3CCCO3)c3ccccc3n2)c1 (configuration not stated)	154% (active)	–
Cn1nccc1C(=O)NC1CCCc2c1cnn2-c1ccc(F)cc1F (configuration not stated)	–	inactive
O=C(CCN1c2ccccc2Sc2ccccc21)Nc1ccccc1	186% (active)	–
S=C(Nc1cccc(Cl)c1)Nc1ccc2c(c1)OCCO2	47% (active)	–
COC(=O)c1ccc(NC(=O)Nc2ccc(C)cc2)cc1	–	inactive
Cc1cc(C)cc(NC(=O)NC2CCCCCCC2)c1	164% (active)	–
CCN(CC)CC(=O)Nc1sc2c(c1C(=O)c1ccccc1C)CCC2	168% (active)	–
Cc1oc2c(F)c(F)c(F)c(F)c2c1S(=O)(=O)Nc1cccc(C(F)(F)F)c1	–	inactive
C=CCOC(=O)C1=C(C)NC(SCC(=O)OCC)=C(C#N)C1c1ccc(C)cc1 (configuration not stated)	160% (active)	–
O=C(Nc1ccc(Cl)c(Cl)c1)N1CC=C(c2ccccc2)CC1	134% (active)	–
O=C(NC(=S)Nc1ccccc1C(=O)O)c1ccc(-c2ccc(Br)cc2)o1	78% (active)	–
Cc1cccc(NC(=S)Nc2ccc(Cl)c(Cl)c2)c1	–	inactive
CCOC(=O)c1cnc(SC)nc1Sc1ccc(Cl)cc1Cl	111% (active)	–
O=C1CCc2cc(S(=O)(=O)N3CCC(C(=O)NCc4ccccc4Cl)CC3)ccc2N1	–	inactive

From PubChem BioAssay
